Reference: ChEMBL document CHEMBL3400020, “2'-Hydroxy flavanone derivatives as an inhibitors of pro-inflammatory mediators: Experimental and molecular docking studies” (Bioorg Med Chem Lett, 2015)

Experiments:
RAW264.7 [1] = assay: Inhibition of LPS-induced nitric oxide production in mouse RAW264.7 cells pre-incubated for 1 hr followed by LPS stimulation for 24 hrs by Griess reagent based assay; format: functional, cell-based
Summary of the method: (§1)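 RAW 264.7 and J774A.1 cells handled in parallel. Viability was read at 50 µM alongside the LPS-stimulated NO (Griess) assay. Values are from three independent experiments, each run in triplicate.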

J774.A1 [2] = assay: Inhibition of LPS-induced nitric oxide production in mouse J774A.1 cells pre-incubated for 1 hr followed by LPS stimulation for 24 hrs by Griess reagent based assay; format: functional, cell-based; summary of the method: as §1
[3] = Cytotoxicity against mouse RAW264.7 cells assessed as cell viability at 50 uM after 24 hrs by MTT assay; format: cell-based; conditions: read-out: Activity; summary of the method: as §1
[4] = Cytotoxicity against mouse J774A.1 cells assessed as cell viability at 50 uM after 24 hrs by MTT assay; format: cell-based, J774.A1; conditions: read-out: Activity; summary of the method: as §1
RAW264.7 [5] = assay: Inhibition of TNFalpha production in mouse RAW264.7 cells at 30 uM incubated for 6 hrs by sandwich immunoassay; format: functional; conditions: RAW264.7, 6 h
Summary of the method: (§2)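 In RAW 264.7 and J774A.1 macrophages, TNF-α and IL-1β were quantified. Single-point data are % inhibition at 30 µM; otherwise IC50 in µM. Values are from three separate experiments, each in triplicate.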

J774.A1 [6] = assay: Inhibition of TNFalpha production in mouse J774A.1 cells at 30 uM incubated for 6 hrs by sandwich immunoassay; format: functional; conditions: J774.A1, 6 h; summary of the method: as §2
RAW264.7 [7] = assay: Inhibition of IL-1beta production in mouse RAW264.7 cells at 30 uM incubated for 12 hrs by sandwich immunoassay; format: functional; conditions: RAW264.7, 12 h; summary of the method: as §2
J774.A1 [8] = assay: Inhibition of IL-1beta production in mouse J774A.1 cells at 30 uM incubated for 12 hrs by sandwich immunoassay; format: functional; conditions: J774.A1, 12 h; summary of the method: as §2
RAW264.7 [9] = assay: Inhibition of TNFalpha production in mouse RAW264.7 cells incubated for 6 hrs by sandwich immunoassay; format: functional, cell-based; conditions: RAW264.7, 6 h; summary of the method: as §2
J774.A1 [10] = assay: Inhibition of TNFalpha production in mouse J774A.1 cells incubated for 6 hrs by sandwich immunoassay; format: functional, cell-based; conditions: J774.A1, 6 h; summary of the method: as §2
RAW264.7 [11] = assay: Inhibition of IL-1beta production in mouse RAW264.7 cells incubated for 12 hrs by sandwich immunoassay; format: functional, cell-based; conditions: RAW264.7, 12 h; summary of the method: as §2
J774.A1 [12] = assay: Inhibition of IL-1beta production in mouse J774A.1 cells incubated for 12 hrs by sandwich immunoassay; format: functional, cell-based; conditions: J774.A1, 12 h; summary of the method: as §2
Rattus norvegicus [13] = assay: Antiinflammatory activity in Sprague-Dawley rat assessed as inhibition of LPS-induced IL-1beta production at 150 umol/kg, po pre-administered at interval of 12 hrs followed by LPS-stimulation 6 hrs after final dose and measured 2 hrs post LPS challenge by ELISA method; format: functional
Rattus norvegicus [14] = assay: Antiinflammatory activity in Sprague-Dawley rat assessed as inhibition of LPS-induced TNFalpha production at 150 umol/kg, po pre-administered at interval of 12 hrs followed by LPS-stimulation 2 hrs after final dose and measured 2 hrs post LPS challenge by ELISA method; format: functional
Rattus norvegicus [15] = assay: Antiinflammatory activity in Sprague-Dawley rat assessed as inhibition of carrageenan-induced paw edema at 150 umol/kg, po administered 1 hr before carrageenan injection and measured 3 hrs post carrageenan challenge
Rattus norvegicus [16] = assay: Antiinflammatory activity in Sprague-Dawley rat assessed as inhibition of carrageenan-induced paw edema at 150 umol/kg, po administered 1 hr before carrageenan injection and measured 5 hrs post carrageenan challenge

IC50 (RAW264.7 [1])	IC50 (J774.A1 [2])	IC50 (RAW264.7 [9])	IC50 (J774.A1 [10])	IC50 (RAW264.7 [11])	IC50 (J774.A1 [12])	SMILES	viability at 24 h, 50 µM [3]	viability at 24 h, 50 µM [4]	inhibition at 30 µM (RAW264.7 [5])	inhibition at 30 µM (J774.A1 [6])	inhibition at 30 µM (RAW264.7 [7])	inhibition at 30 µM (J774.A1 [8])	inhibition in vivo at 150 µmol/kg (Rattus norvegicus [13])	inhibition in vivo at 150 µmol/kg (Rattus norvegicus [14])	inhibition in vivo at 150 µmol/kg (Rattus norvegicus [15])	inhibition in vivo at 150 µmol/kg (Rattus norvegicus [16])
47.3 µM	44.5 µM					COc1ccccc1C1CC(=O)c2ccccc2O1 (centres undefined)	84.3%	89.3%	37.3%	34.5%	37.3%	38.3%				
38.5 µM	38.8 µM					CCOc1ccccc1C1CC(=O)c2ccccc2O1 (centres undefined)	82.6%	92.7%	38.5%	38.8%	29.6%	27.7%				
46 µM	44.6 µM					CCCOc1ccccc1C1CC(=O)c2ccccc2O1 (centres undefined)	91.7%	93.6%	46%	44.6%	45.7%	43.6%				
48.7 µM	47.7 µM					CCCCOc1ccccc1C1CC(=O)c2ccccc2O1 (centres undefined)	78.3%	95.5%	48.7%	47.7%	19.3%	42.5%				
36.7 µM	33.2 µM					CC(C)COc1ccccc1C1CC(=O)c2ccccc2O1 (centres undefined)	83.3%	84.5%	36.7%	33.2%	30.4%	33.5%				
39.2 µM	39.3 µM					CCCCCOc1ccccc1C1CC(=O)c2ccccc2O1 (centres undefined)	90.3%	92.1%	39.2%	39.3%	41.3%	40.1%				
39.2 µM	42.6 µM					CC(C)CCOc1ccccc1C1CC(=O)c2ccccc2O1 (centres undefined)	81.6%	88.6%	39.2%	42.6%	47.6%	43.6%				
32.7 µM	34.3 µM					CC(C)=CCOc1ccccc1C1CC(=O)c2ccccc2O1 (centres undefined)	94.8%	92.3%	41.7%	31.7%	41.8%	40.3%				
37.8 µM	38.6 µM					C=CCOc1ccccc1C1CC(=O)c2ccccc2O1 (centres undefined)	89.3%	84%	47.8%	38.6%	49.3%	47%				
18.9 µM	23.2 µM	20.1 µM	22.4 µM	25.2 µM	24.5 µM	O=C1CC(c2ccccc2OCc2ccccc2)Oc2ccccc21 (centres undefined)	91.2%	96.5%	86.1%	83.1%	93.2%	91.5%	28.4%	32.1%	9.8%	35.7%
27.1 µM	28.6 µM	23.7 µM	23.2 µM	25.1 µM	23.1 µM	CC(C)c1ccc(COc2ccccc2C2CC(=O)c3ccccc3O2)cc1 (centres undefined)	92.5%	99.7%	80.6%	78.6%	91.5%	91.7%	24.6%	30.3%	18%	32.3%
28.2 µM	25.5 µM	17.7 µM	18.2 µM			O=C1CC(c2ccccc2OCc2ccc(F)cc2)Oc2ccccc21 (centres undefined)	95.2%	91.1%	92.7%	94.1%	45.2%	42.1%	43.6%	55.4%	18.2%	50.5%
15.6 µM	13.2 µM	19.8 µM	20.1 µM	27.4 µM	30.2 µM	O=C1CC(c2ccccc2OCc2cccc(F)c2)Oc2ccccc21 (centres undefined)	90.3%	92.7%	91.6%	96.2%	93.3%	92.7%	39.2%	49.6%	5.2%	39.5%
32.6 µM	35.2 µM					COCOc1ccccc1C1CC(=O)c2ccccc2O1 (centres undefined)	92.2%	99.4%	48.6%	45.2%	35.2%	33.3%				
		0.04 µM	0.4 µM		22 µM	C[C@@H]1C[C@H]2[C@@H]3CCC4=CC(=O)C=C[C@]4(C)[C@@]3(F)[C@@H](O)C[C@]2(C)[C@@]1(O)C(=O)CO [DEXAMETHASONE]							62.5%	73.4%		
						CC(C)Cc1ccc(C(C)C(=O)O)cc1 (centres undefined) [IBUPROFEN]									30.5%	41.4%
